The M2OR odorant receptor database

Key:
Conditions in all cases: stereoisomer not certain
OR1A2 (Homo sapiens) = target: T1, OR1A2 (Homo sapiens) (UniProt Q9Y585)
T1 sequence (whole entry): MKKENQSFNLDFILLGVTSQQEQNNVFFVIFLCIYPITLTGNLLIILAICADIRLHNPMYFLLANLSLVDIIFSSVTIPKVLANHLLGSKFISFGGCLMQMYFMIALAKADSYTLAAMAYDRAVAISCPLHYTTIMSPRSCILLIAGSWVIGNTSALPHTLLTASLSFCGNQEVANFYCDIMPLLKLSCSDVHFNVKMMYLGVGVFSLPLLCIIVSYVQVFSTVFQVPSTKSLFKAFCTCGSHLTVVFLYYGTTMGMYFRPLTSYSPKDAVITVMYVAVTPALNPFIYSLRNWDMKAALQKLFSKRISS
Summary of the method: (§1)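 Each entry records the cell line, G-protein, co-transfected protein and tags used. Methods varied with the source, often transient luciferase assays in mammalian cell lines. A receptor–molecule pair is called responsive (active) if the original authors judged its signal statistically different from baseline and non-responsive (inactive) otherwise.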

OR1A2 A108G K109N S155N = tested on: OR1A2 A108G K109N S155N
Summary of the method: as §1

[1] = tested on: OR1A2 A108G K109N T154A S155N
Summary of the method: as §1

OR1A2 A108G K109N T154A = tested on: OR1A2 A108G K109N T154A
Summary of the method: as §1

OR1A2 A108G K109N = tested on: OR1A2 A108G K109N
Summary of the method: as §1

OR1A2 A108G T154A S155N = tested on: OR1A2 A108G T154A S155N
Summary of the method: as §1

OR1A2 A108G = tested on: OR1A2 A108G
Sequence of OR1A2 A108G (as listed by the source, stated change not applied): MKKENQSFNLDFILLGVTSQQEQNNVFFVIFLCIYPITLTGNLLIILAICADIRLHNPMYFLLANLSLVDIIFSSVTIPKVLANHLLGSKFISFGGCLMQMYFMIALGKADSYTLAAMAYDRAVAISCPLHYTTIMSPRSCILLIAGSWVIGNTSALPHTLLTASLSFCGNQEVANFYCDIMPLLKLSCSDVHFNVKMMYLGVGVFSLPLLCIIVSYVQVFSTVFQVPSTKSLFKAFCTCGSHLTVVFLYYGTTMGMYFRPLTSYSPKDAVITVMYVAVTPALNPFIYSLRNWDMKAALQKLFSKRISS
Summary of the method: as §1

OR1A2 K109N T154A S155N = tested on: OR1A2 K109N T154A S155N
Summary of the method: as §1

OR1A2 K109N = tested on: OR1A2 K109N
Sequence of OR1A2 K109N (as listed by the source, stated change not applied): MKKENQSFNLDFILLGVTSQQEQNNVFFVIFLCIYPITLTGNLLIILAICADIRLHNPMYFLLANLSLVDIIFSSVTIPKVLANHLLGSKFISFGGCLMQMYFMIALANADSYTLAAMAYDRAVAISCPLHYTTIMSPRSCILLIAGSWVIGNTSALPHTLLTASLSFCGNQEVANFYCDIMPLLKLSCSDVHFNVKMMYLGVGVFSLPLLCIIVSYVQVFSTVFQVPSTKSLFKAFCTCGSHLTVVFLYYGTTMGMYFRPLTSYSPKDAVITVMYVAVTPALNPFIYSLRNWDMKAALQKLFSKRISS
Summary of the method: as §1

OR1A2 S155N = tested on: OR1A2 S155N
Sequence of OR1A2 S155N (as listed by the source, stated change not applied): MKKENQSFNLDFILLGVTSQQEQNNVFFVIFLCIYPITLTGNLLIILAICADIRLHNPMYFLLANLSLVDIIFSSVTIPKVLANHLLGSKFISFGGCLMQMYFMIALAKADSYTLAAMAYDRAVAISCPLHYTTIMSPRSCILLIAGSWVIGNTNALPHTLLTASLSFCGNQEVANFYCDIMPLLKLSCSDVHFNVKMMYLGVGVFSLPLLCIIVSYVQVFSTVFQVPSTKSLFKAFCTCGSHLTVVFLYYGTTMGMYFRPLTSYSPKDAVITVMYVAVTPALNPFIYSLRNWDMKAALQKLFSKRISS
Summary of the method: as §1

OR1A2 T154A S155N = tested on: OR1A2 T154A S155N
Summary of the method: as §1

OR1A2 T154A = tested on: OR1A2 T154A
Sequence of OR1A2 T154A (as listed by the source, stated change not applied): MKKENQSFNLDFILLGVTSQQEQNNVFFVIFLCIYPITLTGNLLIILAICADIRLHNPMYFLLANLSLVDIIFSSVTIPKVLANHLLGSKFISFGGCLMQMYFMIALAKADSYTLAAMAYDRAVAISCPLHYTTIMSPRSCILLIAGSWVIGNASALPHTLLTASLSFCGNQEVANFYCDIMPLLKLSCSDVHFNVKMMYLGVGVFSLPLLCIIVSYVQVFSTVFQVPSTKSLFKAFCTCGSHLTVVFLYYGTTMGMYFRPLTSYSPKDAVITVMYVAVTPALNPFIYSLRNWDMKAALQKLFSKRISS
Summary of the method: as §1

OR1A2 T254V = tested on: OR1A2 T254V
Sequence of OR1A2 T254V (as listed by the source, stated change not applied): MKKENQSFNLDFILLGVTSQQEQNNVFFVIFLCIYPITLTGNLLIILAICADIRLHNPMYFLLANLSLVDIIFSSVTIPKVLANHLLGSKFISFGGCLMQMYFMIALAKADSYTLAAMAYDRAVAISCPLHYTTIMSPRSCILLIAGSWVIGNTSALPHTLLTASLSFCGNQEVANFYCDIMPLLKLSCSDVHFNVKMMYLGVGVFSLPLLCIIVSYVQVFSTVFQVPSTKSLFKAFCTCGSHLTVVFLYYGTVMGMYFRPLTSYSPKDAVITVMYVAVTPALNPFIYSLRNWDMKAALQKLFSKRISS
Summary of the method: as §1

OR1A2 V205I = tested on: OR1A2 V205I
Sequence of OR1A2 V205I (as listed by the source, stated change not applied): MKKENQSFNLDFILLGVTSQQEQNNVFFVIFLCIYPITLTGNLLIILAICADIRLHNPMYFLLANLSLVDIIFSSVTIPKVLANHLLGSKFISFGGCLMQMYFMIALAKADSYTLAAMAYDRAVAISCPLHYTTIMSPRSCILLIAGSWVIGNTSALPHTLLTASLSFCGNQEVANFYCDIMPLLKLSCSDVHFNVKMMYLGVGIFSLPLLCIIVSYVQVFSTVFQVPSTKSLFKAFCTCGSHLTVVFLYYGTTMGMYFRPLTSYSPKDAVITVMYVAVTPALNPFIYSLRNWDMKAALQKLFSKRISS
Summary of the method: as §1

OR1A2 V277T = tested on: OR1A2 V277T
Sequence of OR1A2 V277T (as listed by the source, stated change not applied): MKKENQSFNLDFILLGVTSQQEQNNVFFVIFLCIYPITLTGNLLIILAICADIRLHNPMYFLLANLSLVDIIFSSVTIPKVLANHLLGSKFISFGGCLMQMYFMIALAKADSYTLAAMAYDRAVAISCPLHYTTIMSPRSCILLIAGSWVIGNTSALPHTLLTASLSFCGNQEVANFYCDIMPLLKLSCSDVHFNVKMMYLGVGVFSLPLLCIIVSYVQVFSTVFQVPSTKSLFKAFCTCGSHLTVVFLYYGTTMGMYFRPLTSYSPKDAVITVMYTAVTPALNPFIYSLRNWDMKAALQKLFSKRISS
Summary of the method: as §1

OR1D2 = tested on: OR1D2
Sequence of OR1D2 (as listed by the source): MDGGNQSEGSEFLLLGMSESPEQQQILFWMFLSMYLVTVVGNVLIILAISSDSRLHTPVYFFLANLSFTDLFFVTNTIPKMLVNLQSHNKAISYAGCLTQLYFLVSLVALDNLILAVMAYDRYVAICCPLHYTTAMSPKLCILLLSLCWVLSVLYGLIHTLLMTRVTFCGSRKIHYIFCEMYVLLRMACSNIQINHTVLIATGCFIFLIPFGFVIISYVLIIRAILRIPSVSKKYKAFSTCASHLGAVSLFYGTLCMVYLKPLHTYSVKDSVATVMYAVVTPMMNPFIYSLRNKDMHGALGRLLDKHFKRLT
Summary of the method: as §1

With `C=CC(C)=CCC=C(C)CCC=C(C)C` the “odorant receptor agonist call” value (OR1A2 (Homo sapiens)) was “inactive”.

`Cc1nccnc1C` was tested, and the “odorant receptor agonist call” value (OR1A2 (Homo sapiens)) was “inactive”.

`CCCCCCC(=O)[O-].[H+]` was tested, and the “odorant receptor agonist call” value (OR1A2 (Homo sapiens)) was “inactive”.

For `C=CC(O)CCCCC` (stereo not drawn), the “odorant receptor agonist call” value (OR1A2 (Homo sapiens)) was “inactive”.

For `CC(=O)CCc1ccc(O)cc1`, the “odorant receptor agonist call” value (OR1A2 (Homo sapiens)) was “inactive”.

`COc1nccnc1CC(C)C` was tested, and the “odorant receptor agonist call” value (OR1A2 (Homo sapiens)) was “inactive”.

In the case of `CC(C)=CCCC(C)=CC#N`, the “odorant receptor agonist call” value (OR1A2 (Homo sapiens)) is reported as “inactive”.

With `CCc1ncc(C)nc1CC` the “odorant receptor agonist call” value (OR1A2 (Homo sapiens)) was “inactive”.

`C=C(C)C1CC=C(C)CC1` (stereo not drawn) was tested, and the “odorant receptor agonist call” value (OR1A2 (Homo sapiens)) was “active”.

In the case of `CCCCC=CC=CC=O`, the “odorant receptor agonist call” value (OR1A2 (Homo sapiens)) is reported as “inactive”.

With `CCCCCCC=CC=O` the “odorant receptor agonist call” value (OR1A2 (Homo sapiens)) was “inactive”.

`COc1nccnc1C(C)C` was tested, and the “odorant receptor agonist call” value (OR1A2 (Homo sapiens)) was “inactive”.

In the case of `CCc1cnccn1`, the “odorant receptor agonist call” value (OR1A2 (Homo sapiens)) is reported as “inactive”.

With `CCCCCC=CC=CC=O` the “odorant receptor agonist call” value (OR1A2 (Homo sapiens)) was “active”.

With `CCCCCCCC=CC=CC=O` the “odorant receptor agonist call” value (OR1A2 (Homo sapiens)) was “inactive”.

With `CCCCCC=CCCC=O` the “odorant receptor agonist call” value (OR1A2 (Homo sapiens)) was “active”.

`CSCCCO` was tested, and the “odorant receptor agonist call” value (OR1A2 (Homo sapiens)) was “inactive”.

`CC(C)C12CCC(C)(CC1)O2` was tested, and the “odorant receptor agonist call” value (OR1A2 (Homo sapiens)) was “inactive”.

`CC(C)=CCCC(C)CC(=O)O` (stereo not drawn) was tested, and the “odorant receptor agonist call” value (OR1A2 (Homo sapiens)) was “inactive”.

For `CC(=O)C=CC1C(C)=CCCC1(C)C` (stereo not drawn), the “odorant receptor agonist call” value (OR1A2 (Homo sapiens)) was “active”.

With `O=C([O-])CCC(=O)[O-].[H+].[H+]` the “odorant receptor agonist call” value (OR1A2 (Homo sapiens)) was “inactive”.

With `CCC(C)c1nccnc1OC` (stereo not drawn) the “odorant receptor agonist call” value (OR1A2 (Homo sapiens)) was “inactive”.

In the case of `CN(C)C`, the “odorant receptor agonist call” value (OR1A2 (Homo sapiens)) is reported as “inactive”.

`CC(CC=O)CCCC(C)(C)O` (stereo not drawn) was tested, and the “odorant receptor agonist call” value (OR1A2 (Homo sapiens)) was “active”.

With `CCCCCCCC(=O)[O-].[H+]` the “odorant receptor agonist call” value (OR1A2 (Homo sapiens)) was “inactive”.

`COC(C=C(C)CCC=C(C)C)OC` was tested, and the “odorant receptor agonist call” value (OR1A2 (Homo sapiens)) was “inactive”.

`C=CC(=O)CC` was tested, and the “odorant receptor agonist call” value (OR1A2 (Homo sapiens)) was “inactive”.

In the case of `CSCCC=O`, the “odorant receptor agonist call” value (OR1A2 (Homo sapiens)) is reported as “inactive”.

In the case of `CC(C)=CCCC(C)CCO` (stereo not drawn), the “odorant receptor agonist call” value (OR1A2 A108G K109N S155N) is reported as “active”, the “odorant receptor agonist call” value [1] is reported as “active” and the “odorant receptor agonist call” value (OR1A2 A108G K109N T154A) is reported as “active”. For the same molecule, the “odorant receptor agonist call” value (OR1A2 A108G K109N) was “active”, the “odorant receptor agonist call” value (OR1A2 A108G T154A S155N) was “active” and the “odorant receptor agonist call” value (OR1A2 A108G) was “active”. The “odorant receptor agonist call” value (OR1A2 K109N T154A S155N) was “active”, the “odorant receptor agonist call” value (OR1A2 K109N) was “active” and the “odorant receptor agonist call” value (OR1A2 S155N) was “inactive”. For the same molecule, the “odorant receptor agonist call” value (OR1A2 T154A S155N) was “inactive”, the “odorant receptor agonist call” value (OR1A2 T154A) was “inactive” and the “odorant receptor agonist call” value (OR1A2 T254V) was “inactive”. For the same molecule, the “odorant receptor agonist call” value (OR1A2 V205I) was “inactive” and the “odorant receptor agonist call” value (OR1A2 V277T) was “inactive”.

With `CC(C=O)Cc1ccc(C(C)(C)C)cc1` (stereo not drawn) the “odorant receptor agonist call” value (OR1D2) was “inactive”.
